IC50, CC50 and MIC data for nine compounds are collected here from ChEMBL document CHEMBL2163246 (J Nat Prod, 2012).

What is called IC50 is the concentration that inhibits the measured activity by half. The term CC50 denotes the concentration giving 50% cytotoxicity. The MIC is the lowest concentration that inhibits growth of the organism.

Molecules are shown by their SMILES. Values after ≈ are worked out from the molar mass of the structure shown. Where a SMILES comes first, the peptide text is derived from it.

One experiment has as its system MDA-MB-231. Nature of the experiment: Cytotoxicity against human MDA-MB-231 cells after 72 hrs by MTS assay. To be noted: MDA-MB-231, 72 h. The format is functional, cell-based. An outline of the steps: (§1)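 Cells plated at 4 × 10³ cells/well, left overnight, then exposed to increasing concentrations (0.064–40 μM) diluted from DMSO solution into culture medium. After 72 h, MTS/PMS reagent added; absorbance read at 490 nm. Viability = (OD_treat − OD_blank)/(OD_control − OD_blank) × 100%, mean of triplicate wells; DMSO + medium untreated cells as control.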
(Tetrazolium assays rely on reduction of a dye to a coloured formazan, in cell work by metabolically active cells.)

Experiment [1] concerns KB. The experiment in a line: Cytotoxicity against human KB cells after 72 hrs by MTS assay. The format is functional, cell-based. An outline of the steps:
as §1

The nature of experiment [2]: Cytotoxicity against mouse EAC cells. To be noted: Ehrlich. The format is functional.
In the next experiment the test system is Pseudomonas aeruginosa. Nature of the experiment: Antimicrobial activity against Pseudomonas aeruginosa. The format is functional.
For experiment [3], the system named is KB. Nature of the experiment: Cytotoxicity against human KB cells. The format is functional, cell-based.
A short description of experiment [4]: Cytotoxicity against mouse DLA cells. The format is functional.
The next experiment has as its system Jurkat. The experiment in a line: Cytotoxicity against human Jurkat T cells after 72 hrs by MTS assay. Format: functional, cell-based. A digest of the protocol: as §1
The subject of another experiment is MOLT-4. The experiment in a line: Cytotoxicity against human MOLT4 cells after 72 hrs by MTS assay. Format: functional, cell-based. To be noted: MOLT-4, 72 h. An outline of the steps: as §1
For the next experiment, the system named is Candida albicans. The experiment in a line: Antimicrobial activity against Candida albicans. The format is functional.
For a further experiment, the system named is Escherichia coli. The experiment in a line: Antimicrobial activity against Escherichia coli. The format is functional.

For the compound `COc1cccc2c1C(=O)c1c(O)c3c(c(O)c1C2=O)C[C@@](O)(C(=O)CO)C[C@@H]3O[C@H]1C[C@H](N)[C@H](O)[C@H](C)O1` [DOXORUBICIN], the IC50 in the experiment with MDA-MB-231 was found to be 0.04 µM.

As for `CC(C)C[C@@H]1NC(=O)[C@H](C)NC(=O)[C@H](Cc2ccccc2)NC(=O)[C@H](Cc2ccc(O)cc2)NC(=O)[C@@H]2CCCN2C(=O)CNC1=O` (HELM PEPTIDE1{A.L.G.P.Y.F}$PEPTIDE1,PEPTIDE1,1:R1-6:R2$$$V2.0), the results for the IC50 in the experiment on MDA-MB-231 and with KB [1] were 7.7 µM and 7.8 µM, respectively.

As to `CC(C)C[C@@H]1NC(=O)CNC(=O)[C@H](Cc2ccccc2)NC(=O)[C@H](C)NC(=O)[C@@H]2CCCN2C(=O)CNC1=O` (HELM PEPTIDE1{A.F.G.L.G.P}$PEPTIDE1,PEPTIDE1,1:R1-6:R2$$$V2.0), the IC50 with MDA-MB-231 and in the experiment on KB [1] was > 10 µM throughout.

With `CC(C)C[C@@H]1NC(=O)CNC(=O)[C@H](Cc2ccccc2)NC(=O)[C@H](Cc2ccc(O)cc2)NC(=O)[C@@H]2CCCN2C(=O)[C@H](C)NC1=O` (HELM PEPTIDE1{A.P.Y.F.G.L}$PEPTIDE1,PEPTIDE1,1:R1-6:R2$$$V2.0), the IC50 was 10.2 µM in the experiment with MDA-MB-231 and 6.3 µM in the experiment on KB [1].

`CC(C)C[C@@H]1NC(=O)CNC(=O)[C@H](Cc2ccccc2)NC(=O)[C@H](Cc2ccc(O)cc2)NC(=O)CNC(=O)CNC1=O` (HELM PEPTIDE1{F.G.L.G.G.Y}$PEPTIDE1,PEPTIDE1,1:R1-6:R2$$$V2.0): the IC50 in the experiment on MDA-MB-231 and in the experiment on KB [1] was > 10 µM in each case.

`CC(C)C[C@@H]1NC(=O)CNC(=O)[C@H](Cc2ccccc2)NC(=O)[C@H](Cc2ccc(O)cc2)NC(=O)[C@@H]2CCCN2C(=O)CNC1=O` [Cherimolacyclopeptide E] (HELM PEPTIDE1{F.G.L.G.P.Y}$PEPTIDE1,PEPTIDE1,1:R1-6:R2$$$V2.0): the values for the CC50 in experiment [2] and in experiment [4] were 4.96 µM and 2.76 µM, respectively. Further, the MIC in the experiment on Pseudomonas aeruginosa, against Candida albicans and in the experiment on Escherichia coli was 6 µg/mL (≈ 9.45 µM) each time. In addition, the IC50 with KB [3], in the experiment with MDA-MB-231, with Jurkat, in the experiment with MOLT-4 and in the experiment on KB [1] was > 10 µM throughout.

For `C[C@@H]1NC(=O)CNC(=O)[C@H](Cc2ccccc2)NC(=O)[C@H](Cc2ccc(O)cc2)NC(=O)[C@@H]2CCCN2C(=O)CNC1=O` (HELM PEPTIDE1{A.G.P.Y.F.G}$PEPTIDE1,PEPTIDE1,1:R1-6:R2$$$V2.0), the IC50 with MDA-MB-231 and in the experiment on KB [1] was > 10 µM throughout.

`CC(C)C[C@@H]1NC(=O)CNC(=O)[C@H](Cc2ccccc2)NC(=O)[C@H](Cc2ccc(O)cc2)NC(=O)[C@H](C)NC(=O)CNC1=O` (HELM PEPTIDE1{A.Y.F.G.L.G}$PEPTIDE1,PEPTIDE1,1:R1-6:R2$$$V2.0): the IC50 in the experiment with MDA-MB-231 and in the experiment on KB [1] was > 10 µM each time.

Regarding `CC(C)C[C@@H]1NC(=O)CNC(=O)[C@H](C)NC(=O)[C@H](Cc2ccc(O)cc2)NC(=O)[C@@H]2CCCN2C(=O)CNC1=O` (HELM PEPTIDE1{A.G.L.G.P.Y}$PEPTIDE1,PEPTIDE1,1:R1-6:R2$$$V2.0), the IC50 in the experiment with MDA-MB-231 and in the experiment on KB [1] was > 10 µM throughout.
